# NPY-Y2 antag = antagonists of human neuropeptide Y receptor Y2 | P49146 | NPY-Y2 expressing cells, antagonist mode | inhibition, % at 2.7 µM | hit rate 0.99% among 140,000 | AID 793; in the data active = inhibition above about 17%;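 also: 0% = vehicle with agonist challenge and 100% = reference antagonist with challenge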
# NPY-Y1 antag = antagonists of human neuropeptide Y receptor Y1 | hit rate 1% among 200,000 | inhibition, % at 3.6 µM | AID 1040 | P25929 | HEK293-CNG Y1 cells, membrane potential fluorescence; NPY at EC95, then isoproterenol;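 active = inhibition above the campaign mean inhibition of all tested compounds plus 3 SD, cut at about 20% in these data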;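 also: 0% = DMSO wells given NPY plus isoproterenol and 100% = isoproterenol alone without NPY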
# Target sequence (P25929 whole entry, looked up): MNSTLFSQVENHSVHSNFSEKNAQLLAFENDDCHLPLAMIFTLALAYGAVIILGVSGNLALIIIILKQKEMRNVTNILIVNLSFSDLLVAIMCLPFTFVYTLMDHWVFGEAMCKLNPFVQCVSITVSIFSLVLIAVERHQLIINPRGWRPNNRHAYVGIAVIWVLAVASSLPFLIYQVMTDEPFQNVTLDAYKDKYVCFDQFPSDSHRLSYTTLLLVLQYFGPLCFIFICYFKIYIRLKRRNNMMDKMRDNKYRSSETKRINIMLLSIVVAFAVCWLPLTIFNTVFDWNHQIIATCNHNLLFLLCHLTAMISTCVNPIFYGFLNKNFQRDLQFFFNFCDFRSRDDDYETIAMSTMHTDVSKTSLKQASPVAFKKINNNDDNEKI
#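 Material: HEK293 cells co-expressing NPY Y1 receptor and cyclic-nucleotide gated channel. Timing: compound incubation 1 h at room temperature, readout 45 min post-stimulation. Signal: fluorescence, membrane potential probe.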
# MDM2 E3 inh = inhibitors of human Mdm2 E3 ubiquitin ligase | cell-based MDM2 ubiquitination luciferase reporter, 2 h; 0 = plate control, 100 = twice control, blank-subtracted | signal enhancement, % at 5 µM | hit rate 0.11% among 210,000 | AID 1230;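 active = signal enhancement of 30% or more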;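 also: luminescence tracks abundance of the self-degrading MDM2-luciferase fusion protein; higher signal means inhibition of MDM2 E3 ligase activity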
#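 system = mammalian cells stably expressing self-ubiquitinating, self-degrading MDM2 E3–luciferase fusion | quantity = 2000 cells per well seeded | incubation = 4 h cell settling then 2 h compound exposure, 37 °C | signal = SteadyLite luminescence, 15 min reagent step | benchmarks = plate control and blank wells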
# NPY1 pot ag = human NPY-Y1 potentiation or agonism, primary screen. activation, % at 3.6 µM. AID 1304. NPY-Y1 expressing cells, potentiator/agonist activation. P25929. hit rate 0.37% among 220,000; in the data active = activation above about 33%, passing the limit was not always enough;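 also: cells stimulated with NPY at EC10 then isoproterenol at EC100; 0% = low agonist plus stimulus and 100% = saturating agonist plus stimulus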
# NPY2 pot ag = potentiators or agonists of human neuropeptide Y receptor Y2; activation, % at 3.6 µM; P49146; AID 1359; cells expressing NPY-Y2, potentiator/agonist read-out; hit rate 0.45% among 220,000; in the data active = activation above about 27%;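 also: cells stimulated with NPY near EC25 plus isoproterenol at EC100; 0% = vehicle plus submaximal agonist and 100% = vehicle plus saturating agonist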
# Measles CPE = protection of cells from measles virus; Measles virus-infected cells, CPE protection, absorbance; protection (pct of control), % at 4 µM; hit rate 1.5% among 140,000; AID 841; in the data active = protection mostly above about 24%, no sharp cut-off; inactive = mostly below about 26%
# An asterisk follows results filed as active; . = not tested or not shown. Hits are enriched below; roughly 2.8% of the tested compounds scored in any of these assays.
SMILES,NPY-Y2 antag,NPY-Y1 antag,MDM2 E3 inh,NPY1 pot ag,NPY2 pot ag,Measles CPE
O=C(/C=C/c1ccccc1)CC(=O)c1ccccc1O,.,-2,-3,-6,12,.
O=C(CN1C(=O)CCC1=O)Nc1nc(-c2ccc(Cl)s2)cs1,-1,-6,-6,4,12,5
CCCCCNc1c(C(=O)OCC)c(=O)[nH]c2ccccc12,1,1,-11,5,13,36*
COc1ccc(S(=O)(=O)Cc2ccc(C(=O)NCc3ccc(F)cc3)o2)cc1,-1,2,-12,2,0,32*
O=C(CN1c2ccccc2Sc2ccccc21)NNC(=S)Nc1ccc(Cl)cc1,.,.,-16,36,32,.
CN1C(=O)C2(C(C#N)=C(N)Oc3n[nH]c(-c4ccc(Cl)cc4)c32)c2ccccc21 (stereo unspecified),-1,-9,2,40*,43*,7
CCCC(=Nc1ccccc1OC)C1=C(O)CC(c2ccccc2)CC1=O (stereo unspecified),3,1,2,6,-6,2
CCN(CCCNC(=O)CN(C)S(=O)(=O)c1ccc2c(c1)CCC(=O)N2)c1cccc(C)c1,0,-5,-5,9,-4,5
COc1ccc(CNCc2ccco2)cc1OCc1ccccc1,9,8,-5,-12,0,2
Nc1nc(NCCN2CCOCC2)nc(NCc2ccccc2)c1[N+](=O)[O-],.,.,-6,11,16,.
N/C(Cc1ccc(Cl)cc1)=N\OC(=O)Cc1ccc([N+](=O)[O-])cc1,2,4,-13,-27,-15,7
Cc1cccc2c(=O)c(C(=O)N3CCCCCC3)c[nH]c12,22*,21*,-8,-77,-39,5
O=C(COc1ccc([N+](=O)[O-])cc1)N(Cc1ccccc1)Cc1ccccc1,23*,21*,-2,-16,-8,32*
CC(=O)NCCOc1ccc2oc3ccccc3c2c1,-1,-2,-6,-2,2,47*
COc1ccc(N2CCN(c3ncccn3)CC2)cc1,-1,3,-4,-4,6,28*
Cc1nnc(N2C(=O)c3cccc4cccc(c34)C2=O)s1,4,8,-11,11,-3,27
Cc1ccc(C(=O)NCC(=O)OCC(=O)c2cc(C)n(Cc3ccco3)c2C)cc1,3,1,-17,1,4,4
COc1ccc(S(=O)(=O)Nc2cc3c(cc2C(C)=O)OCO3)cc1,.,13,-8,4,-5,.
S=C(NCCC(c1ccccc1)c1ccccc1)Nc1ccc(Cl)cc1,4,6,5,12,-4,48*
O=C(CSc1ncc(-c2ccccc2)n1CC1CCCO1)N1CCCCC1 (stereo unspecified),11,2,-3,-5,-4,30
O=C(N=C1N=C2C=CC=CN2Cc2ccccc21)c1ccc(S(=O)(=O)N2CCOCC2)cc1,.,-4,-5,3,9,.
CCN(CC)S(=O)(=O)c1cccc(-c2nnc(SCCOc3ccccc3C)o2)c1,26*,20*,-7,-38,-13,4
O=C(c1ccco1)N1CCN(C(=O)C2CCCc3c2[nH]c2ccc(Cl)cc32)CC1 (stereo unspecified),2,5,1,18,-3,82*
CCCCC1C(=O)N(c2ccccc2)N(c2ccccc2)C1=O,4,3,.,-16,6,60*
CCC(=O)Nc1ccccc1C(=O)C(=O)Nc1ccccc1,3,-4,-9,-4,0,11
SMILES,NPY-Y2 antag,NPY-Y1 antag,MDM2 E3 inh,NPY1 pot ag,NPY2 pot ag,Measles CPE
Cc1nn(-c2ccccc2)c2nc(C(Cl)(Cl)Cl)[nH]c(=O)c12,.,.,-10,-7,0,.
COC(=O)COc1nsnc1N1CCOCC1,1,-2,-6,1,-9,4
CSc1ccccc1NC(=O)Cn1c(-c2cscn2)nc2ccccc21,5,3,-6,-14,-9,96*
CCOC(=O)c1c(NC(=O)CSc2ncccn2)sc2c1CCN(Cc1ccccc1)C2,17*,33*,-17,-79,-32,10
COc1cccc(NC(=O)CCC(=O)NCc2ccco2)c1,-1,7,5,27,-14,86*
COc1cccc(C2=Nn3c(nnc3-c3ccccc3O)SC2)c1,7,7,-7,-77,-12,10
Cc1ccc(CN2CC(C(=O)Nc3ccc(F)c([N+](=O)[O-])c3)CC2=O)cc1 (stereo unspecified),.,-10,-16,81*,70*,.
Cc1nn(Cc2c(Cl)cccc2Cl)c(C)c1NC(=O)c1cc(C(C)C)on1,-1,3,1,19,3,52*
Clc1ccc(CON/C=N/c2ncnc3sccc23)c(Cl)c1,6,6,-3,-3,-19,9
Cc1ccc(NC(=O)CCC(=O)NNC(=O)c2ccco2)c(C)c1,-2,-2,-5,11,12,25*
Cc1ccccc1NC(=O)c1ccc(CN2CCC(Cc3ccccc3)CC2)cc1,13,6,7,20,38*,51*
C[N+](C)(C)C(Cc1c[nH]c2ccccc12)C(=O)[O-] (stereo unspecified),.,.,-36,.,.,.
CCOC(=O)Cc1csc(NC(=O)c2ccc(NC(C)=O)cc2)n1,-2,2,-20,2,-4,12
Cc1ccc(S(=O)(=O)NCCN=C(CN2CCCC2)NS(=O)(=O)c2ccc(C)cc2)cc1,1,-6,-14,2,-6,10
CC(C)(C)n1nnnc1C(c1ccc(C(F)(F)F)cc1)N(Cc1ccc(F)cc1)Cc1ccco1 (stereo unspecified),26*,32*,-18,-8,-31,8
CCCCC(C)(O)C/C=C/[C@H]1[C@H](O)CC(=O)[C@@H]1CCCCCCC(=O)OC (stereo partly specified),93*,106*,.,-95,-6,48
COc1ccc(C2C(C(=O)N3CCCCC3)CCC(=O)N2c2cc(OC)c(OC)c(OC)c2)cc1 (stereo unspecified),5,5,38*,0,3,8
CCOc1cccc(OCCCCN2CCOCC2)c1,4,0,-9,-45,-23,80*
CSc1nn(-c2ccc(C(=O)OCC(=O)NC(=O)NC(C)C)cc2)c(=S)s1,2,-2,11,-18,9,10
CCO[C@@H]1OC(C(=O)N2CCCCCCC2)=C[C@H](C2CCCCC2)[C@H]1CCCO,.,2,.,-6,-9,.
C/C(Cn1nnc2ccccc21)=N\NC(=O)c1ccc(Br)cc1,.,0,-7,-20,-11,.
CC(/C=N/NC(=O)c1cc(-c2cccn2C)n[nH]1)=C\c1ccccc1,.,.,-19,-12,-8,.
COc1cc2c(cc1OC)CN(CC(=O)Nc1ccc(Cl)c(S(=O)(=O)N(C)C)c1)CC2,.,-3,3,-12,5,.

# Screening data (PubChem)
